This is a sample that favours compounds with a hit; in the whole collection about 1.9% have one here.
PLCb3 inh – blocks human PLC-beta3 enzyme activity | AID 720704 | 370,000 compounds, 0.18% hits | inhibition, % at 12.2 µM | Purified PLC-beta3, fluorogenic substrate, fluorescence; in the data active = inhibition above about 11%;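 note: 0% = median of compound wells on plate and 100% = full blocker control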
DAGLB inh – blocks human DAGLB lipase activity; Q8NCG7; HEK293T DAGLB membrane lysate, EnzChek fluorogenic substrate; inhibition, % at 5.17 µM; 340,000 compounds, 0.059% hits; AID 504411; in the data active = inhibition above about 34%;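 note: 0% = enzyme with vehicle and 100% = wells lacking enzyme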
sPLA2-III inh – Blocks human group III sPLA2 activity | Q9NZ20 | QFRET BODIPY PC-A2 liposome hydrolysis, fluorescence | inhibition, % at 12.2 µM | 370,000 compounds, 0.56% hits;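 active = inhibition above mean plus 3 SD of compounds lying within the high and low control bounds, cut at about 19% in these data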;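 note: 0% = median of test compound wells and 100% = no enzyme DMSO wells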
PLC-gamma1 inh – blocks human PLC-gamma1 enzyme activity; purified PLC-gamma1, fluorogenic substrate, fluorescence; 370,000 compounds, 0.84% hits; inhibition, % at 12.2 µM; AID 720700; P19174; in the data active = inhibition above about 9.5%
TbMetRS inhib – blocks T. brucei methionyl-tRNA synthetase activity; purified T. brucei MetRS, ATP depletion, Kinase-Glo luminescence; inhibition, % at 11.9 µM; 360,000 compounds, 0.4% hits;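 active = inhibition above a per-plate cutoff of the control wells' mean inhibition plus 3 SD, cut at about 5.5% in these data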;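 note: 0% = DMSO wells median and 100% = median of wells with control inhibitor compound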
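Measured by: Kinase-Glo luciferase luminescence reporting remaining unconsumed ATP. Material: purified T. brucei MetRS enzyme. Doses: 11.9 µM compound single dose, 0.9% DMSO. Medium: HEPES buffer containing pyrophosphatase, BSA, spermine, DTT. Times: 15 min preincubation, 2 h reaction, all 25 °C. Reagent: methionine, ATP and bulk E. coli tRNA.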
TbMetRS confirm – Trypanosoma brucei MetRS inhibition confirmed; shares compounds with TbMetRS inhib; T. brucei MetRS enzyme, luminescence (ATP depletion); inhibition, % at 11.9 µM; 1,400 compounds, 93% hits; AID 624412; in the data active = inhibition above about 7%
Jurkat cytotox – counter-screen for T. brucei MetRS inhibitors: Jurkat cell cytotoxicity | shares compounds with TbMetRS inhib | Jurkat cells viability, ATP luminescence | inhibition, % at 8.3 µM | 1,400 compounds, 12% hits | AID 624413; in the data active = inhibition above about 15%;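 note: 0% = vehicle and 100% = reference inhibitor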
TbMetRS FP orth – inhibits T. brucei methionyl tRNA synthetase in orthogonal FP test. shares compounds with TbMetRS inhib. purified T. brucei MetRS, fluorescence polarization. inhibition, % at 11.9 µM. 1,400 compounds, 44% hits; in the data active = inhibition above about 17%;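 note: 0% = vehicle wells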
* marks the source's active call; other numbers are inactive results; i = inactive; x = no result given.

SMILES | PLCb3 inh | DAGLB inh | sPLA2-III inh | PLC-gamma1 inh | TbMetRS inhib | TbMetRS confirm | Jurkat cytotox | TbMetRS FP orth
O=C(NNC(=O)c1cc(-c2cccnc2)nc2ccccc12)Nc1ccc(Cl)cc1 | -13 | -6 | -55 | -5 | 20* | 31* | -8 | 22*
Fc1ccc2[nH]c3c(NCc4ccccc4)ncnc3c2c1 | -36 | -12 | -18 | -21 | 84* | 92* | 30* | 82*
CC(O)CNc1nc2ccccc2n1-c1ncnc2sc3c(c12)CCC3 (stereo not given) | 1 | -4 | -10 | 1 | 9.3* | 16* | 4 | 6
O=C(CNS(=O)(=O)c1ccc([N+](=O)[O-])cc1)N/N=C/c1ccc(O)cc1O | -7 | 1 | -29 | -2 | 16* | 36* | 46* | 22*
CCCCOCCCNC(=O)C[C@H]1C[C@@]2(C(=O)OCC)CCCC3=C2N(CCC3)C1=O | 8 | x | 2 | 5 | x | x | x | x
O=C(NCCc1ccccc1)c1ccc([N+](=O)[O-])cc1 | 2 | -1 | 4 | 4 | 0 | x | x | x
COC(=O)C1=C(C)N(C)C(=NCC2CC2)NC1c1ccccc1 (stereo not given) | 1 | x | 14 | 1 | x | x | x | x
Cc1ccc(NC(=O)CN(C)C(=O)COC(=O)c2ccc(Cl)cc2O)cc1 | -6 | -3 | -10 | -5 | 6.8* | 64* | 2 | 39*
CCOC(=O)CNC(=O)CSc1nnc(-c2cccs2)o1 | -7 | x | 15 | 2 | x | x | x | x
Cc1ccc(NC(=O)CN(C)C(=O)c2cc(S(=O)(=O)N(C)C)ccc2N2CCCC2)cc1 | -12 | -3 | -3 | -2 | 49* | 78* | 5 | 52*
Cc1ccccc1-c1cnc(C(O)c2cc(Cl)cc(Cl)c2)[nH]1 (stereo not given) | 2 | x | -2 | 2 | 53* | 81* | 6 | 57*
Fc1cccc(CSc2nc3ncc(Cl)cc3[nH]2)c1 | -8 | x | 4 | -5 | 6.4* | 7.3* | 5 | 0
CC(=O)C1(C(=O)N2CCOCC2)CC(c2ccccc2C(F)(F)F)=NO1 (stereo not given) | -2 | x | -6 | -2 | x | x | x | x
CC(C)c1onc(C(=O)N2CCC(C(N)=O)CC2)c1[N+](=O)[O-] | -10 | -1 | -1 | -1 | -1 | x | x | x
NS(=O)(=O)c1ccc(CCNC(=O)CCCn2c(=O)[nH]c3ccc(Br)cc3c2=O)cc1 | -4 | -2 | -4 | 0 | 14* | 22* | -7 | 13
O=C(NC(C(=O)N/N=C/c1ccncc1)c1n[nH]c(=O)c2ccccc12)c1ccccc1 (stereo not given) | -1 | 15 | -9 | 0 | -1 | x | x | x
CC(C)(C)OC(=O)N1CCC[C@H]1C(=O)NCc1ccc(Cl)cc1Cl | 5 | -1 | -2 | 4 | 5.7* | 14* | 1 | 2
OC(c1nc2ccccc2[nH]1)C(O)c1nc2ccccc2[nH]1 (stereo not given) | -1 | 2 | -4 | 1 | 0 | x | x | x
COc1ccc2c(c1)CN1CN(CC(C)C)S(=O)(=O)CC21 (stereo not given) | -15 | x | 8 | -11 | x | x | x | x
CC1CCCN(CCOCCOc2ccc(Cl)cc2Br)C1 (stereo not given) | 4 | 1 | 1 | 3 | 3 | x | x | x
COc1ccc(NC(=O)CC2C(=O)N(C)C(=S)N2CCc2ccccc2)cc1 (stereo not given) | 3 | -1 | -58 | 4 | 50* | 49* | 5 | 25*
Cc1ccccc1N=Nc1c(N)[nH]n(-c2ccccc2)c1=O | 3 | x | 9 | 3 | x | x | x | x
N#Cc1ccc(CSc2ccccn2)c(Cl)c1 | -10 | -4 | 16 | -1 | 0 | x | x | x
CN(C)c1cc(Cl)c2nonc2c1N | -16 | 3 | 5 | 7 | 5.7* | 4 | 0 | 2
